Data reported in ChEMBL document CHEMBL2062426 (J Med Chem, 2012).

Experiments:
Liver [1] = test: Tmax in C57/Bl6 mouse liver at 250 kBq/g bodyweight, iv administered as bolus dose by PET scanning; type: ADME, organism-based; settings: in vivo
Procedure, shortened: (§1)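 Adult C57/Bl6 mice given the 18F tracer by intravenous injection. List-mode PET data acquired for 120 min on a high-resolution small-animal scanner and reconstructed into dynamic frames iteratively. Organ volumes of interest were drawn on co-registered CT. Uptake is counts per mL in the VOI divided by total counts in the mouse ×100 (% ID/mL).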

[2] = Drug metabolism in iv dosed ICR CD1 mouse urine assessed as radiometabolite 1 level after 30 mins by gamma-counting based HPLC analysis; type: ADME, organism-based; settings: in vivo, 0.5 h
Procedure, shortened: (§2)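 Three 10-month-old female ICR (CD1) mice received about 11.1 MBq tracer by tail vein and were killed 30 min pi. Plasma was taken from blood by centrifugation, and urine was collected. Muscle, kidney and liver were homogenized in 1% SDS/PBS and extracted with acetonitrile/acetic acid. Supernatants were γ-counted, %ID/g was computed against a dose aliquot, and samples were run on C18 radio-HPLC with an acetonitrile/water gradient in 0.05% TFA.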

[3] = Drug metabolism in iv dosed ICR CD1 mouse urine assessed as radiometabolite 2 level after 30 mins by gamma-counting based HPLC analysis; type: ADME, organism-based; settings: in vivo, 0.5 h; procedure, shortened: as §2
Liver [4] = test: Drug metabolism in iv dosed ICR CD1 mouse liver assessed as radiometabolite 3 level after 30 mins by gamma-counting based HPLC analysis; type: ADME, organism-based; settings: in vivo, 0.5 h; procedure, shortened: as §2
Kidney [5] = test: Tmax in C57/Bl6 mouse kidney at 250 kBq/g bodyweight, iv administered as bolus dose by PET scanning; type: ADME, organism-based; settings: in vivo; procedure, shortened: as §1
[6] = Metabolic stability in iv dosed ICR CD1 mouse urine assessed as compound remaining after 30 mins by gamma-counting based HPLC analysis; type: ADME, organism-based; settings: in vivo, 0.5 h; procedure, shortened: as §2
Kidney [7] = test: Drug metabolism in iv dosed ICR CD1 mouse kidney assessed as radiometabolite 2 level after 30 mins by gamma-counting based HPLC analysis; type: ADME, organism-based; settings: in vivo, 0.5 h; procedure, shortened: as §2
Muscle tissue [8] = test: Drug metabolism in iv dosed ICR CD1 mouse muscle assessed as radiometabolite 2 level after 30 mins by gamma-counting based HPLC analysis; type: ADME, organism-based; settings: in vivo, 0.5 h; procedure, shortened: as §2
Brain = test: Drug uptake in C57/Bl6 mouse brain at 250 kBq/g bodyweight, iv administered as bolus dose up to 120 mins by PET scanning; type: ADME, organism-based; settings: in vivo, 2 h; procedure, shortened: as §1
Liver [9] = test: Drug metabolism in iv dosed ICR CD1 mouse liver assessed as radiometabolite 1 level after 30 mins by gamma-counting based HPLC analysis; type: ADME, organism-based; settings: in vivo, 0.5 h; procedure, shortened: as §2
Kidney [10] = test: Half life in C57/Bl6 mouse kidney at 250 kBq/g bodyweight, iv administered as bolus dose by PET scanning; type: ADME, organism-based; settings: in vivo; procedure, shortened: as §1
[11] = Drug metabolism in iv dosed ICR CD1 mouse urine assessed as radiometabolite 4 level after 30 mins by gamma-counting based HPLC analysis; type: ADME, organism-based; settings: in vivo, 0.5 h; procedure, shortened: as §2
Plasma [12] = test: Metabolic stability in iv dosed ICR CD1 mouse plasma assessed as compound remaining after 30 mins by gamma-counting based HPLC analysis; type: ADME, organism-based; settings: in vivo, 0.5 h; procedure, shortened: as §2
Liver [13] = test: Half life in C57/Bl6 mouse liver at 250 kBq/g bodyweight, iv administered as bolus dose by PET scanning; type: ADME, organism-based; settings: in vivo; procedure, shortened: as §1
Plasma [14] = test: Drug metabolism in iv dosed ICR CD1 mouse plasma assessed as radiometabolite 3 level after 30 mins by gamma-counting based HPLC analysis; type: ADME, organism-based; settings: in vivo, 0.5 h; procedure, shortened: as §2
Serum [15] = test: Drug metabolism in mouse serum at 5 MBq up to 120 mins by radio-HPLC analysis; type: ADME, cell-free; settings: 2 h
Procedure, shortened: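 Serum stability was repeated in mouse blood serum at 37 °C, with analysis by radio-HPLC.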

[16] = Octanol-water partition coefficient, log D of the compound after 1 min by gamma-counting at pH 7.4; type: physicochemical
Procedure, shortened: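 About 20 kBq of tracer was shaken for 1 min at room temperature in 0.5 mL PBS pH 7.4 with 0.5 mL 1-octanol, then centrifuged (3000 rpm, 2 min). Triplicate 100 μL samples of each phase were γ-counted. log D7.4 is log(cpm octanol/cpm PBS), from two independent experiments in triplicate, given as mean ± SD.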

[17] = Metabolic stability in iv dosed ICR CD1 mouse muscle assessed as compound remaining after 30 mins by gamma-counting based HPLC analysis; type: ADME, organism-based, Muscle tissue; settings: read-out: Stability; procedure, shortened: as §2
Muscle tissue [18] = test: Drug metabolism in iv dosed ICR CD1 mouse muscle assessed as radiometabolite 4 level after 30 mins by gamma-counting based HPLC analysis; type: ADME, organism-based; settings: in vivo, 0.5 h; procedure, shortened: as §2
Plasma [19] = test: Drug metabolism in iv dosed ICR CD1 mouse plasma assessed as radiometabolite 4 level after 30 mins by gamma-counting based HPLC analysis; type: ADME, organism-based; settings: in vivo, 0.5 h; procedure, shortened: as §2
Liver [20] = test: Drug metabolism in iv dosed ICR CD1 mouse liver assessed as radiometabolite 2 level after 30 mins by gamma-counting based HPLC analysis; type: ADME, organism-based; settings: in vivo, 0.5 h; procedure, shortened: as §2
Lung = test: Drug uptake in C57/Bl6 mouse lungs at 250 kBq/g bodyweight, iv administered as bolus dose up to 120 mins by PET scanning; type: ADME, organism-based; settings: in vivo, 2 h; procedure, shortened: as §1
Kidney [21] = test: Drug metabolism in iv dosed ICR CD1 mouse kidney assessed as radiometabolite 3 level after 30 mins by gamma-counting based HPLC analysis; type: ADME, organism-based; settings: in vivo, 0.5 h; procedure, shortened: as §2
[22] = Drug uptake in C57/Bl6 mouse myocardium at 250 kBq/g bodyweight, iv administered as bolus dose up to 120 mins by PET scanning; type: ADME, organism-based; settings: in vivo, 2 h; procedure, shortened: as §1
Mus musculus = test: Drug metabolism in C57/Bl6 mouse assessed as defluorination at 250 kBq/g bodyweight, iv administered as bolus dose up to 120 mins by PET scanning; type: ADME, organism-based; settings: in vivo, 2 h; procedure, shortened: as §1
[23] = Drug metabolism in iv dosed ICR CD1 mouse urine assessed as radiometabolite 3 level after 30 mins by gamma-counting based HPLC analysis; type: ADME, organism-based; settings: in vivo, 0.5 h; procedure, shortened: as §2
Serum [24] = test: Metabolic stability in human serum at 5 MBq up to 120 mins by radio-HPLC analysis; type: ADME, cell-free; settings: 2 h
Procedure, shortened: (§3)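 The PBS-formulated 18F tracer (20 μL, 5 MBq) was added to 200 μL human serum and incubated at 37 °C. Samples of 20 μL were taken at 10, 20, 30, 60, 90 and 120 min, quenched in methanol/CH2Cl2 1:1 and centrifuged 2 min. The organic layer was analysed by radio-HPLC (C18; 30% CH3CN/0.1% TFA for 15 min, then gradient).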

Liver [25] = test: Metabolic stability in iv dosed ICR CD1 mouse liver assessed as compound remaining after 30 mins by gamma-counting based HPLC analysis; type: ADME, organism-based; settings: in vivo, 0.5 h; procedure, shortened: as §2
Muscle tissue [26] = test: Drug metabolism in iv dosed ICR CD1 mouse muscle assessed as radiometabolite 1 level after 30 mins by gamma-counting based HPLC analysis; type: ADME, organism-based; settings: in vivo, 0.5 h; procedure, shortened: as §2
Muscle tissue [27] = test: Drug metabolism in iv dosed ICR CD1 mouse muscle assessed as radiometabolite 3 level after 30 mins by gamma-counting based HPLC analysis; type: ADME, organism-based; settings: in vivo, 0.5 h; procedure, shortened: as §2
Serum [28] = test: Drug metabolism in human serum at 5 MBq up to 120 mins by radio-HPLC analysis; type: ADME, cell-free; settings: 2 h; procedure, shortened: as §3
Muscle tissue [29] = test: Drug uptake in C57/Bl6 mouse muscle at 250 kBq/g bodyweight, iv administered as bolus dose up to 120 mins by PET scanning; type: ADME, organism-based; settings: in vivo, 2 h; procedure, shortened: as §1
Kidney [30] = test: Drug metabolism in iv dosed ICR CD1 mouse kidney assessed as radiometabolite 1 level after 30 mins by gamma-counting based HPLC analysis; type: ADME, organism-based; settings: in vivo, 0.5 h; procedure, shortened: as §2
Plasma [31] = test: Drug metabolism in iv dosed ICR CD1 mouse plasma assessed as radiometabolite 1 level after 30 mins by gamma-counting based HPLC analysis; type: ADME, organism-based; settings: in vivo, 0.5 h; procedure, shortened: as §2
Plasma [32] = test: Drug metabolism in iv dosed ICR CD1 mouse plasma assessed as radiometabolite 2 level after 30 mins by gamma-counting based HPLC analysis; type: ADME, organism-based; settings: in vivo, 0.5 h; procedure, shortened: as §2
Liver [33] = test: Drug metabolism in iv dosed ICR CD1 mouse liver assessed as radiometabolite 4 level after 30 mins by gamma-counting based HPLC analysis; type: ADME, organism-based; settings: in vivo, 0.5 h; procedure, shortened: as §2
Kidney [34] = test: Drug metabolism in iv dosed ICR CD1 mouse kidney assessed as radiometabolite 4 level after 30 mins by gamma-counting based HPLC analysis; type: ADME, organism-based; settings: in vivo, 0.5 h; procedure, shortened: as §2
Kidney [35] = test: Metabolic stability in iv dosed ICR CD1 mouse kidney assessed as compound remaining after 30 mins by gamma-counting based HPLC analysis; type: ADME, organism-based; settings: in vivo, 0.5 h; procedure, shortened: as §2

Q: For `COc1ccc(S(=O)(=O)N(Cc2cn(CC[18F])nn2)[C@@H](C(=O)NO)C(C)C)cc1`, which Tmax (Liver [1]) is on record?
A: 4 min

Q: And the Drug metabolism [2]?
A: 2.32 % ID/g

Q: What about the Drug metabolism [3] of the same compound?
A: 0.33 % ID/g

Q: What about the Drug metabolism (Liver [4]) of the same compound?
A: 1.32 % ID/g

Q: And the Tmax (Kidney [5])?
A: 0.5 min

Q: What about the Stability [6] of the same compound?
A: 27.86 % ID/g

Q: What about the Drug metabolism (Kidney [7]) of the same compound?
A: 0 % ID/g

Q: And the Drug metabolism (Muscle tissue [8])?
A: 0 % ID/g

Q: And the Drug uptake (Brain)?
A: Not Active

Q: What about the Drug metabolism (Liver [9]) of the same compound?
A: 0.12 % ID/g

Q: What about the t1/2 (Kidney [10]) of the same compound?
A: 13 min

Q: What about the Drug metabolism [11] of the same compound?
A: 0.33 % ID/g

Q: What about the Stability (Plasma [12]) of the same compound?
A: 0.29 % ID/g

Q: And the t1/2 (Liver [13])?
A: 18 min

Q: What about the Drug metabolism (Plasma [14]) of the same compound?
A: 0 % ID/g

Q: And the Drug metabolism (Serum [15])?
A: Not Active

Q: And the logD at 1 min [16]?
A: 0.6

Q: What about the tissue uptake at 0.5 h [17] of the same compound?
A: 0.21 %ID/g

Q: What about the Drug metabolism (Muscle tissue [18]) of the same compound?
A: 0 % ID/g

Q: What about the Drug metabolism (Plasma [19]) of the same compound?
A: 0 % ID/g

Q: What about the Drug metabolism (Liver [20]) of the same compound?
A: 0 % ID/g

Q: What about the Drug uptake (Lung) of the same compound?
A: Not Active

Q: What about the Drug metabolism (Kidney [21]) of the same compound?
A: 0.21 % ID/g

Q: What about the Drug uptake [22] of the same compound?
A: Not Active

Q: And the Drug metabolism (Mus musculus)?
A: Not Active

Q: And the Drug metabolism [23]?
A: 2.32 % ID/g

Q: What about the Stability (Serum [24]) of the same compound?
A: Stable

Q: And the Stability (Liver [25])?
A: 0.78 % ID/g

Q: And the Drug metabolism (Muscle tissue [26])?
A: 0 % ID/g

Q: What about the Drug metabolism (Muscle tissue [27]) of the same compound?
A: 0 % ID/g

Q: And the Drug metabolism (Serum [28])?
A: Not Active

Q: And the Drug uptake (Muscle tissue [29])?
A: Not Active

Q: What about the Drug metabolism (Kidney [30]) of the same compound?
A: 0.26 % ID/g

Q: What about the Drug metabolism (Plasma [31]) of the same compound?
A: 0.17 % ID/g

Q: What about the Drug metabolism (Plasma [32]) of the same compound?
A: 0 % ID/g

Q: What about the Drug metabolism (Liver [33]) of the same compound?
A: 0.78 % ID/g

Q: What about the Drug metabolism (Kidney [34]) of the same compound?
A: 0.1 % ID/g

Q: What about the Stability (Kidney [35]) of the same compound?
A: 4.6 % ID/g

Q: Which Tmax (Liver [1]) does the source give for `CC(C)[C@H](C(=O)NO)N(Cc1ccccc1)S(=O)(=O)c1ccc(OCC[18F])cc1` here?
A: 2.5 min

Q: What about the Tmax (Kidney [5]) of the same compound?
A: 1.5 min

Q: And the t1/2 (Kidney [10])?
A: 3 min

Q: And the t1/2 (Liver [13])?
A: 7 min
